Measurements reported in ChEMBL document CHEMBL4814057, “4-4-(Anilinomethyl)-3-[4-(trifluoromethyl)phenyl]-1H-pyrazol-1-ylbenzoic acid derivatives as potent anti-gram-positive bacterial agents” (Eur J Med Chem, 2021).
≈ marks a conversion by molar mass, not a printed value. Calls of active or inactive are those of the source. The calls are words filed in the database; no cut-off is given here.

Legend:
Enterococcus faecium [1] = experiment: Antimicrobial activity against vancomycin-resistant Enterococcus faecium clinical isolate 1088051 by CLSI-based broth microdilution assay; format: functional
Enterococcus faecium [2] = experiment: Antimicrobial activity against vancomycin-resistant Enterococcus faecium clinical isolate 1091563 by CLSI-based broth microdilution assay; format: functional
Enterococcus faecium [3] = experiment: Antimicrobial activity against vancomycin-resistant Enterococcus faecium clinical isolate 1091720 by CLSI-based broth microdilution assay; format: functional
Enterococcus faecium [4] = experiment: Antimicrobial activity against vancomycin-resistant Enterococcus faecium clinical isolate 1094112 by CLSI-based broth microdilution assay; format: functional
Enterococcus faecium [5] = experiment: Antimicrobial activity against vancomycin-resistant Enterococcus faecium clinical isolate 1100440 by CLSI-based broth microdilution assay; format: functional
Enterococcus faecium [6] = experiment: Antimicrobial activity against vancomycin-resistant Enterococcus faecium clinical isolate 1088168 by CLSI-based broth microdilution assay; format: functional
Staphylococcus aureus [7] = experiment: Antimicrobial activity against methicillin-sensitive Staphylococcus aureus ATCC 29213 by CLSI-based broth microdilution assay; format: functional
Staphylococcus aureus [8] = experiment: Antimicrobial activity against methicillin-sensitive Staphylococcus aureus clinical isolate 1088060 by CLSI-based broth microdilution assay; format: functional
Procedure, shortened: (§1)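 Broth microdilution starting at 50 µg/ml with 2-fold serial dilutions; run in triplicate.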

Staphylococcus aureus [9] = experiment: Antimicrobial activity against methicillin-sensitive Staphylococcus aureus clinical isolate 1088105 by CLSI-based broth microdilution assay; format: functional
Staphylococcus aureus [10] = experiment: Antimicrobial activity against methicillin-sensitive Staphylococcus aureus clinical isolate 1088626 by CLSI-based broth microdilution assay; format: functional
Staphylococcus aureus [11] = experiment: Antimicrobial activity against methicillin-susceptible Staphylococcus aureus ATCC 25923 assessed as bacterial growth inhibitions by CLSI protocol based microdilution method; format: functional
Staphylococcus aureus [12] = experiment: Antimicrobial activity against antibiotic-resistant Staphylococcus aureus BM-2312 assessed as bacterial growth inhibitions by CLSI protocol based microdilution method; format: functional
Staphylococcus aureus [13] = experiment: Antimicrobial activity against methicillin-resistant Staphylococcus aureus ATCC 33591 assessed as bacterial growth inhibitions by CLSI protocol based microdilution method; format: functional
Staphylococcus aureus [14] = experiment: Antimicrobial activity against methicillin-resistant Staphylococcus aureus ATCC 700699 assessed as bacterial growth inhibitions by CLSI protocol based microdilution method; format: functional
Staphylococcus aureus [15] = experiment: Antimicrobial activity against methicillin-resistant Staphylococcus aureus ATCC 33592 assessed as bacterial growth inhibitions by CLSI protocol based microdilution method; format: functional
[16] = system: Staphylococcus epidermidis; experiment: Antimicrobial activity against methicillin-resistant Staphylococcus epidermidis ATCC 700296 assessed as bacterial growth inhibitions by CLSI protocol based microdilution method; format: functional
Bacillus subtilis = experiment: Antimicrobial activity against Bacillus subtilis ATCC 6623 assessed as bacterial growth inhibitions by CLSI protocol based microdilution method; format: functional; procedure, shortened: as §1
Enterococcus faecium [17] = experiment: Antimicrobial activity against vancomycin-resistant Enterococcus faecium ATCC 700221 assessed as bacterial growth inhibitions by CLSI protocol based microdilution method; format: functional
[18] = Selectivity index, ratio of IC50 for cytotoxicity against human HEK-293T cells to MIC of antimicrobial activity against methicillin-resistant Staphylococcus aureus ATCC 700699; format: toxicity, cell-based; conditions: read-out: Selectivity Index
Procedure, shortened: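 Ratio of HEK293 IC50 to MIC. HEK293 cells (4000/well, EMEM with 10% FBS, 37 °C, 5% CO2) treated 24 h with a concentration range in DMSO. Resazurin added for 4 h, fluorescence read at ex 560/em 590 nm. IC50 fitted.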

Staphylococcus aureus [19] = experiment: Antibiofilm activity against Staphylococcus aureus ATCC 25923 assessed as inhibition of biofilm formation at 2 times MIC after 24 hrs by crystal violet staining based assay relative to control; format: functional; set-up: scale not given: the % may be the effect or the level left
Procedure, shortened: (§2)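 Overnight culture brought to 0.5 McFarland in PBS, diluted 1:100 in CAMHB with 1% glucose. Inhibition: cells plus compound (in DMSO) at 2x, 1x, 0.5xMIC, 24 h at 35 °C, triplicate. Destruction: 24 h biofilm grown without drug, washed, fresh medium with compound, further 24 h. Then washed, dried, 0.1% crystal violet, solubilized in 33% acetic acid, OD 620 nm. Controls are DMSO-only and broth-only wells.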

Staphylococcus aureus [20] = experiment: Antibiofilm activity against Staphylococcus aureus ATCC 25923 assessed as inhibition of biofilm formation at 0.5 times MIC after 24 hrs by crystal violet staining based assay relative to control; format: functional, organism-based; procedure, shortened: as §2
Staphylococcus aureus [21] = experiment: Antibiofilm activity against Staphylococcus aureus ATCC 25923 assessed as destruction of biofilm formation at 2 times MIC after 24 hrs by crystal violet staining based assay relative to control; format: functional; procedure, shortened: as §2
Staphylococcus aureus [22] = experiment: Antibiofilm activity against Staphylococcus aureus ATCC 25923 assessed as destruction of biofilm formation at 1 times MIC after 24 hrs by crystal violet staining based assay relative to control; format: functional; procedure, shortened: as §2
Staphylococcus aureus [23] = experiment: Antibiofilm activity against Staphylococcus aureus ATCC 25923 assessed as destruction of biofilm formation at 0.5 times MIC after 24 hrs by crystal violet staining based assay relative to control; format: functional, organism-based; procedure, shortened: as §2
Enterococcus faecalis [24] = experiment: Antibiofilm activity against Enterococcus faecalis ATCC 29212 assessed as inhibition of biofilm formation at 1 times MIC after 24 hrs by crystal violet staining based assay relative to control; format: functional; procedure, shortened: as §2
Enterococcus faecalis [25] = experiment: Antibiofilm activity against Enterococcus faecalis ATCC 29212 assessed as inhibition of biofilm formation at 0.5 times MIC after 24 hrs by crystal violet staining based assay relative to control; format: functional; procedure, shortened: as §2
Staphylococcus aureus [26] = experiment: Antibacterial activity against methicillin resistant Staphylococcus aureus ATCC 700699 persisters assessed as reduction in viability at 16 times MIC by colony counting method; format: functional, organism-based
Procedure, shortened: (§3)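 Stationary-phase S. aureus from overnight CAMHB culture (35 °C, 200 rpm), washed thrice in PBS, diluted to ~5 × 10^8 CFU/ml. Incubated with antibiotic at 35 °C, 200 rpm. Aliquots taken at set times, washed, serially diluted in PBS, drop-plated (6 × 6) on TSA with 5% sheep blood. Colonies counted after 18–20 h at 35 °C. Triplicates.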

Staphylococcus aureus [27] = experiment: Antibacterial activity against methicillin resistant Staphylococcus aureus ATCC 700699 persisters assessed as reduction in viability at 8 times MIC measured within 4 hrs by colony counting method; format: functional; conditions: time hrs <=4; procedure, shortened: as §3
Staphylococcus aureus [28] = experiment: Antibacterial activity against methicillin resistant Staphylococcus aureus ATCC 700699 persisters assessed as reduction in viability at 4 times MIC measured within 4 hrs by colony counting method; format: functional; conditions: time hrs <=4; procedure, shortened: as §3
Staphylococcus aureus [29] = experiment: Antibacterial activity against methicillin resistant Staphylococcus aureus ATCC 700699 persisters assessed as reduction in viability at 2 times MIC measured within 4 hrs by colony counting method; format: functional; conditions: time hrs <=4; procedure, shortened: as §3
Staphylococcus aureus [30] = experiment: Bactericidal activity against Staphylococcus aureus ATCC 700699 assessed as reduction bacterial growth at 4X MIC measured after 6 hrs by time-kill kinetic assay; format: functional, organism-based
Procedure, shortened: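 Log-phase culture diluted to ~5 × 10^6 CFU/ml in warm CAMHB, exposed at 4xMIC, 35 °C. 20 µl samples every 2 h, 10-fold dilutions to 10^-5, 6 × 6 drop plating. CFU/ml counted after 18–24 h at 35 °C; triplicate.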

Staphylococcus aureus [31] = experiment: Antibacterial activity against vancomycin-intermediate susceptible Staphylococcus aureus ATCC 25923 assessed as bacterial growth inhibition by measuring fold increase in MIC between 8 passages by broth dilution method; format: functional
Staphylococcus aureus [32] = experiment: Antibacterial activity against vancomycin-intermediate susceptible Staphylococcus aureus ATCC 25923 assessed as bacterial growth inhibition by measuring fold increase in MIC between 14 passages by broth dilution method; format: functional
Enterococcus faecalis [33] = experiment: Antibacterial activity against vancomycin-intermediate Enterococcus faecalis ATCC 29212 assessed as bacterial growth inhibition by measuring fold increase in MIC after14 passages by broth dilution method; format: functional, organism-based
Enterococcus faecalis [34] = experiment: Antimicrobial activity against vancomycin-susceptible Enterococcus faecalis ATCC 29212 assessed as bacterial growth inhibitions by CLSI protocol based microdilution method
Staphylococcus aureus [35] = experiment: Inhibition of DNA synthesis in Staphylococcus aureus ATCC 29213 at 8 times MIC measured by liquid scintillation counter; format: functional
Procedure, shortened: (§4)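 Early-exponential cells in CAMHB added to drug (40x stock) in triplicate, with a no-drug control. After 30 min pre-incubation at room temperature, [3H]thymidine 3.0 µCi/tube (DNA) or [3H]uridine 0.5 µCi/tube (RNA) added for 30 min at room temperature. Stopped with cold TCA, precipitate filtered and washed, then scintillation counted.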

Staphylococcus aureus [36] = experiment: Antibacterial activity against vancomycin-intermediate resistant Staphylococcus aureus ATCC 700699 assessed as bacterial growth between 7 passages measured 14 to 21 days by broth dilution method; format: functional, organism-based; conditions: time 14-21 day
Staphylococcus aureus [37] = experiment: Antibacterial activity against vancomycin-intermediate susceptible Staphylococcus aureus ATCC 25923 assessed as bacterial growth inhibition between 7 passages by broth dilution method; format: functional, organism-based
Enterococcus faecalis [38] = experiment: Antibacterial activity against vancomycin-intermediate Enterococcus faecalis ATCC 29212 assessed as bacterial growth inhibition by measuring fold increase in MIC after 7 passages by broth dilution method; format: functional, organism-based
Staphylococcus aureus [39] = experiment: Inhibition of protein synthesis in Staphylococcus aureus ATCC 29213 at 8 times MIC measured by liquid scintillation counter; format: functional
Staphylococcus aureus [40] = experiment: Inhibition of RNA synthesis in Staphylococcus aureus ATCC 29213 at 8 times MIC measured by liquid scintillation counter; format: functional; procedure, shortened: as §4

## C[C@@H](O)[C@H]1C(=O)N2C(C(=O)O)=C(S[C@@H]3CN[C@H](C(=O)N(C)C)C3)[C@H](C)[C@H]12 [MEROPENEM]
Enterococcus faecium [1]
  MIC: 2 µg/mL (≈ 5.22 µM)
Enterococcus faecium [2]
  MIC: 2 µg/mL (≈ 5.22 µM)
Enterococcus faecium [3]
  MIC: 8 µg/mL (≈ 20.9 µM)
Enterococcus faecium [4]
  MIC: 8 µg/mL (≈ 20.9 µM)
Enterococcus faecium [5]
  MIC: 4 µg/mL (≈ 10.4 µM)
Enterococcus faecium [6]
  MIC: 4 µg/mL (≈ 10.4 µM)
Staphylococcus aureus [7]
  MIC: 0.06 µg/mL (≈ 0.156 µM)
Staphylococcus aureus [8]
  MIC: 0.06 µg/mL (≈ 0.156 µM)
Staphylococcus aureus [9]
  MIC: 0.12 µg/mL (≈ 0.313 µM)
Staphylococcus aureus [10]
  MIC: 0.06 µg/mL (≈ 0.156 µM)

## O=C(O)c1ccc(-n2cc(CNc3cc(Cl)c(F)c(Cl)c3)c(-c3ccc(C(F)(F)F)cc3)n2)cc1
Staphylococcus aureus [11]
  MIC: 0.78 µg/mL (≈ 1.49 µM)
Staphylococcus aureus [12]
  MIC: 0.78 µg/mL (≈ 1.49 µM)
Staphylococcus aureus [13]
  MIC: 0.78 µg/mL (≈ 1.49 µM)
Staphylococcus aureus [14]
  MIC: 0.78 µg/mL (≈ 1.49 µM)
Staphylococcus aureus [15]
  MIC: 0.78 µg/mL (≈ 1.49 µM)
[16]
  MIC: 0.78 µg/mL (≈ 1.49 µM)
Bacillus subtilis
  MIC: 0.78 µg/mL (≈ 1.49 µM)
Enterococcus faecium [17]
  MIC: 0.78 µg/mL (≈ 1.49 µM)
[18]
  selectivity ratio: 33
Staphylococcus aureus [19]
  Activity: > 85%
Staphylococcus aureus [20]
  Activity: inactive
Staphylococcus aureus [21]
  Activity: 70%
Staphylococcus aureus [22]
  Activity: 55%
Staphylococcus aureus [23]
  Activity: inactive
Enterococcus faecalis [24]
  Activity: inactive
Enterococcus faecalis [25]
  Activity: inactive
Staphylococcus aureus [26]
  Activity: Active
Staphylococcus aureus [27]
  Activity: 1 log10CFU/ml
Staphylococcus aureus [28]
  Activity: 1 log10CFU/ml
Staphylococcus aureus [29]
  Activity: 1 log10CFU/ml
Staphylococcus aureus [30]
  Activity: Active
Staphylococcus aureus [31]
  fold change (FC): 2
Staphylococcus aureus [32]
  fold change (FC): 2
Enterococcus faecalis [33]
  Activity: inactive
Enterococcus faecalis [34]
  MIC: 1.56 µg/mL (≈ 2.98 µM)

## O=C(O)c1cn(C2CC2)c2cc(N3CCNCC3)c(F)cc2c1=O [CIPROFLOXACIN]
Staphylococcus aureus [35]
  inhibition (INH): 86.2%
Staphylococcus aureus [36]
  Activity: inactive
Staphylococcus aureus [37]
  Activity: inactive
Enterococcus faecalis [38]
  Activity: inactive

## CC(=O)NC[C@H]1CN(c2ccc(N3CCOCC3)c(F)c2)C(=O)O1
Staphylococcus aureus [39]
  inhibition: 70.7%

## CO[C@H]1/C=C/O[C@@]2(C)Oc3c(C)c(O)c4c(O)c(c(/C=N/N5CCN(C)CC5)c(O)c4c3C2=O)NC(=O)/C(C)=C\C=C\[C@H](C)[C@H](O)[C@@H](C)[C@@H](O)[C@@H](C)[C@H](OC(C)=O)[C@@H]1C [RIFAMPIN]
Staphylococcus aureus [40]
  inhibition (INH): 76.3%
